Assay results as given in ChEMBL document CHEMBL1122182, “Structure-activity studies on the C-terminal amide of substance P” (1982).
Where a SMILES comes first, the peptide text is derived from it. [ ]: non-standard residue; d: D form. The star is where a group is joined. Nle = CCCC[C@H](N)C(=O)O; NEt2 = CCN(CC)*; X1 = CN(C)N*; NHNH2 = NN*

Columns and labels:
Type in all cases: functional
Rattus norvegicus = experiment: In vivo relative blood pressure potency was measured in rat
Cavia porcellus [1] = species: Cavia porcellus; experiment: In vitro (pD2) the negative log of the dose which causes half-maximal contraction was measured in guinea pig ileum
In short: (§1)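 Contraction of isolated guinea pig ileum. Peptide solutions were prepared and used the same day, then discarded. Responses were expressed as pD2, intrinsic activity (αE) and relative affinity.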

Cavia porcellus [2] = species: Cavia porcellus; experiment: In vitro relative affinity was measured in guinea pig ileum; in short: as §1
Cavia porcellus [3] = species: Cavia porcellus; experiment: In vitro intrinsic activity was measured in guinea pig ileum; in short: as §1

CSCC[C@H](NC(=O)[C@H](CC(C)C)NC(=O)CNC(=O)[C@H](Cc1ccccc1)NC(=O)[C@H](Cc1ccccc1)NC(=O)[C@H](CCC(N)=O)NC(=O)[C@@H](N)CCC(N)=O)C(=O)NN(C)C (H-QQFFGLM-X1)
RBP (Rattus norvegicus): <0.05% | pD2 (Cavia porcellus [1]): 6.6 | RA (Cavia porcellus [2]): 0.53%

CCCC[C@H](NC(=O)[C@H](CC(C)C)NC(=O)CNC(=O)[C@H](Cc1ccccc1)NC(=O)[C@H](Cc1ccccc1)NC(=O)[C@H](CCC(N)=O)NC(=O)[C@@H](N)CCC(N)=O)C(=O)O (H-QQFFGL[Nle]-OH)
RBP (Rattus norvegicus): 1.5% | pD2 (Cavia porcellus [1]): 6.34 | Activity (Cavia porcellus [3]): 1 | RA (Cavia porcellus [2]): 2.6%

CCCC[C@H](NC(=O)[C@H](CC(C)C)NC(=O)CNC(=O)[C@H](Cc1ccccc1)NC(=O)[C@H](Cc1ccccc1)NC(=O)[C@H](CCC(N)=O)NC(=O)[C@@H](N)CCC(N)=O)C(N)=O (H-QQFFGL[Nle]-NH2)
pD2 (Cavia porcellus [1]): 7.93 | Activity (Cavia porcellus [3]): 1

CCCC[C@H](NC(=O)[C@H](CC(C)C)NC(=O)CNC(=O)[C@H](Cc1ccccc1)NC(=O)[C@H](Cc1ccccc1)NC(=O)[C@H](CCC(N)=O)NC(=O)[C@@H](N)CCC(N)=O)C(=O)N(CC)CC (H-QQFFGL[Nle]-NEt2)
RBP (Rattus norvegicus): 0.2% | pD2 (Cavia porcellus [1]): 6.03 | Activity (Cavia porcellus [3]): 1 | RA (Cavia porcellus [2]): 1.3%

CNC(=O)[C@H](CCSC)NC(=O)[C@H](CC(C)C)NC(=O)CNC(=O)[C@H](Cc1ccccc1)NC(=O)[C@H](Cc1ccccc1)NC(=O)[C@H](CCC(N)=O)NC(=O)[C@@H](N)CCC(N)=O (H-QQFFGLM-NHMe)
RBP (Rattus norvegicus): 5% | pD2 (Cavia porcellus [1]): 6.77 | Activity (Cavia porcellus [3]): 0.85 | RA (Cavia porcellus [2]): 1%

CSCC[C@H](NC(=O)[C@H](CC(C)C)NC(=O)CNC(=O)[C@H](Cc1ccccc1)NC(=O)[C@H](Cc1ccccc1)NC(=O)[C@H](CCC(N)=O)NC(=O)[C@@H](N)CCC(N)=O)C(N)=O (H-QQFFGLM-NH2)
RBP (Rattus norvegicus): 100% | pD2 (Cavia porcellus [1]): 8.77 | Activity (Cavia porcellus [3]): 1 | RA (Cavia porcellus [2]): 100%

COC(=O)[C@H](CCSC)NC(=O)[C@H](CC(C)C)NC(=O)CNC(=O)[C@H](Cc1ccccc1)NC(=O)[C@H](Cc1ccccc1)NC(=O)[C@H](CCC(N)=O)NC(=O)[C@@H](N)CCC(N)=O (H-QQFFGLM-OMe)
RBP (Rattus norvegicus): 1% | pD2 (Cavia porcellus [1]): 7.3 | Activity (Cavia porcellus [3]): 1 | RA (Cavia porcellus [2]): 3.37%

CSCC[C@H](NC(=O)[C@H](CC(C)C)NC(=O)CNC(=O)[C@H](Cc1ccccc1)NC(=O)[C@H](Cc1ccccc1)NC(=O)[C@H](CCC(N)=O)NC(=O)[C@@H](N)CCC(N)=O)C(=O)NN (H-QQFFGLM-NHNH2)
RBP (Rattus norvegicus): 0.4% | pD2 (Cavia porcellus [1]): 6.8 | Activity (Cavia porcellus [3]): 1 | RA (Cavia porcellus [2]): 1%

CSCC[C@H](NC(=O)[C@H](CC(C)C)NC(=O)CNC(=O)[C@H](Cc1ccccc1)NC(=O)[C@H](Cc1ccccc1)NC(=O)[C@H](CCC(N)=O)NC(=O)[C@@H](N)CCC(N)=O)C(=O)N(C)C (H-QQFFGLM-NMe2)
RBP (Rattus norvegicus): 0.2% | RA (Cavia porcellus [2]): <0.01%

CCCC[C@H](NC(=O)[C@H](CC(C)C)NC(=O)CNC(=O)[C@H](Cc1ccccc1)NC(=O)[C@H](Cc1ccccc1)NC(=O)[C@H](CCC(N)=O)NC(=O)[C@@H](N)CCC(N)=O)C(=O)OC (H-QQFFGL[Nle]-OMe)
RBP (Rattus norvegicus): 1.5% | pD2 (Cavia porcellus [1]): 6.47 | Activity (Cavia porcellus [3]): 1 | RA (Cavia porcellus [2]): 3.5%

CCCC[C@H](NC(=O)[C@H](CC(C)C)NC(=O)CNC(=O)[C@H](Cc1ccccc1)NC(=O)[C@H](Cc1ccccc1)NC(=O)[C@H](CCC(N)=O)NC(=O)[C@@H](N)CCC(N)=O)C(=O)NN (H-QQFFGL[Nle]-NHNH2)
RBP (Rattus norvegicus): 5.2% | pD2 (Cavia porcellus [1]): 6.63 | Activity (Cavia porcellus [3]): 1 | RA (Cavia porcellus [2]): 5%
